From ChEMBL document CHEMBL1146459, “Production of biologically active taxoids by a callus culture of Taxus cuspidata” (2004)

Experiments:
MKN-74 = experiment: Growth inhibition of human MKN74 cells after 48 hrs by SRB assay; type: functional; conditions: MKN-74, 48 h
SNB-75 = experiment: Growth inhibition of human SNB75 cells after 48 hrs by SRB assay; type: functional; conditions: SNB-75, 48 h
HT-29 = experiment: Growth inhibition of human HT-29 cells after 48 hrs by SRB assay; type: functional; conditions: HT-29, 48 h
[1] = Reversal of multidrug resistance in human 2780AD cells assessed as [3H]vincristine accumulation at 10 ug/mL after 2 hrs relative to control; type: functional, A2780 ADR
Outline: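 Multidrug-resistant human ovarian cancer 2780AD cells were exposed to taxoids at 0.1, 1 or 10 µg/mL. Radiolabelled vincristine accumulated in the cells was measured as dpm/well, using means of triplicate determinations. Results are expressed as % of vincristine accumulated relative to the control experiment. They were also scored on a seven-level index according to the range of relative accumulation.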

ACHN = experiment: Growth inhibition of human ACHN cells after 48 hrs by SRB assay; type: functional
MKN-28 = experiment: Growth inhibition of human MKN28 cells after 48 hrs by SRB assay; type: functional; conditions: MKN-28, 48 h
DMS-273 = experiment: Growth inhibition of human DMS273 cells after 48 hrs by SRB assay; type: functional; conditions: DMS-273, 48 h
SF-295 = experiment: Growth inhibition of human SF295 cells after 48 hrs by SRB assay; type: functional; conditions: SF-295, 48 h
[2] = Reversal of multidrug resistance in human 2780AD cells assessed as [3H]vincristine accumulation at 10 ug/mL after 2 hrs relative to verapamil; type: functional, A2780 ADR
St-4 = experiment: Growth inhibition of human St-4 cells after 48 hrs by SRB assay; type: functional; conditions: St-4, 48 h
HCT-15 = experiment: Growth inhibition of human HCT15 cells after 48 hrs by SRB assay; type: functional; conditions: HCT-15, 48 h
SF-268 = experiment: Growth inhibition of human SF268 cells after 48 hrs by SRB assay; type: functional; conditions: SF-268, 48 h
MKN-7 = experiment: Growth inhibition of human MKN7 cells after 48 hrs by SRB assay; type: functional; conditions: MKN-7, 48 h
[3] = Growth inhibition of human BSY1 cells after 48 hrs by SRB assay; type: functional; conditions: BSY-1, 48 h
[4] = Growth inhibition of human HBC5 cells after 48 hrs by SRB assay; type: functional; conditions: HBC5, 48 h
NCI-H23 = experiment: Growth inhibition of human NCI-H23 cells after 48 hrs by SRB assay; type: functional; conditions: NCI-H23, 48 h
OVCAR-8 = experiment: Growth inhibition of human OVCAR8 cells after 48 hrs by SRB assay; type: functional; conditions: OVCAR-8, 48 h
PC-3 = experiment: Growth inhibition of human PC3 cells after 48 hrs by SRB assay; type: functional; conditions: PC-3, 48 h
NCI-H226 = experiment: Growth inhibition of human NCI-H226 cells after 48 hrs by SRB assay; type: functional; conditions: NCI-H226, 48 h
DMS-114 = experiment: Growth inhibition of human DMS114 cells after 48 hrs by SRB assay; type: functional; conditions: DMS-114, 48 h
DU-145 = experiment: Growth inhibition of human DU145 cells after 48 hrs by SRB assay; type: functional; conditions: DU-145, 48 h
[5] = read-out: LC50 (the source's name)
[6] = read-out: pLC50 (the source's name) (converted)

With `C=C1[C@@H](OC(C)=O)CC[C@@]2(C)C[C@H](OC(C)=O)C3=C(C)C[C@H](OC(=O)C(C)CC)[C@@H]([C@@H](OC(C)=O)[C@H]12)C3(C)C` (stereo partly specified) the GI50 (MKN-74; read-out: GI50) was 30 µM, the CC50 (MKN-74; [5]) was greater than 100 µM and the TGI (MKN-74; read-out: TGI) was greater than 100 µM. For the same compound, the GI50 (MKN-74; read-out: pGI50 (converted)) was 30.2 µM, the CC50 (MKN-74; [6]) was 100 µM and the TGI (MKN-74; read-out: pTGI (converted)) was 100 µM. The CC50 (SNB-75; [5]) was greater than 100 µM, the TGI (SNB-75; read-out: TGI) was 55 µM and the GI50 (SNB-75; read-out: pGI50 (converted)) was 8.91 µM. For the same compound, the CC50 (SNB-75; [6]) was 100 µM, the TGI (SNB-75; read-out: pTGI (converted)) was 55 µM and the GI50 (HT-29; read-out: GI50) was 28 µM. The CC50 (HT-29; [5]) was greater than 100 µM, the TGI (HT-29; read-out: TGI) was greater than 100 µM and the GI50 (HT-29; read-out: pGI50 (converted)) was 27.5 µM. For the same compound, the CC50 (HT-29; read-out: pLC50 (converted)) was greater than 100 µM, the TGI (HT-29; read-out: pTGI (converted)) was 100 µM and the Activity [1] was 701%. It also gave a GI50 (ACHN; read-out: GI50) of 28 µM, a CC50 (ACHN; [5]) greater than 100 µM and a TGI (ACHN; read-out: TGI) greater than 100 µM. For the same compound, the GI50 (ACHN; read-out: pGI50 (converted)) was 28.2 µM, the CC50 (ACHN; [6]) was 100 µM and the TGI (ACHN; read-out: pTGI (converted)) was 100 µM. It also gave a GI50 (MKN-28; read-out: GI50) of 31 µM, a CC50 (MKN-28; [5]) greater than 100 µM and a TGI (MKN-28; read-out: TGI) greater than 100 µM. The GI50 (MKN-28; read-out: pGI50 (converted)) was 30.9 µM, the CC50 (MKN-28; read-out: pLC50 (converted)) was greater than 100 µM and the TGI (MKN-28; read-out: pTGI (converted)) was 100 µM. For the same compound, the GI50 (DMS-273; read-out: GI50) was 22 µM, the CC50 (DMS-273; [5]) was greater than 100 µM and the TGI (DMS-273; read-out: TGI) was greater than 100 µM. The GI50 (DMS-273; read-out: pGI50 (converted)) was 22.4 µM, the CC50 (DMS-273; [6]) was 100 µM and the TGI (DMS-273; read-out: pTGI (converted)) was 100 µM. It also gave a GI50 (SF-295; read-out: GI50) of 21 µM, a CC50 (SF-295; [5]) greater than 100 µM and a TGI (SF-295; read-out: TGI) greater than 100 µM. It also gave a GI50 (SF-295; read-out: pGI50 (converted)) of 21.4 µM, a TGI (SF-295; read-out: pTGI (converted)) of 100 µM and an Activity [2] of 132%. For the same compound, the GI50 (St-4; read-out: GI50) was 33 µM, the CC50 (St-4; [5]) was greater than 100 µM and the TGI (St-4; read-out: TGI) was greater than 100 µM. The GI50 (St-4; read-out: pGI50 (converted)) was 33.1 µM, the CC50 (St-4; [6]) was 100 µM and the TGI (St-4; read-out: pTGI (converted)) was 100 µM. For the same compound, the GI50 (HCT-15; read-out: GI50) was 32 µM, the CC50 (HCT-15; [5]) was greater than 100 µM and the TGI (HCT-15; read-out: TGI) was greater than 100 µM. It also gave a GI50 (HCT-15; read-out: pGI50 (converted)) of 32.4 µM, a CC50 (HCT-15; read-out: pLC50 (converted)) greater than 100 µM and a TGI (HCT-15; read-out: pTGI (converted)) of 100 µM. The GI50 (SF-268; read-out: GI50) was 74 µM, the CC50 (SF-268; [5]) was greater than 100 µM and the TGI (SF-268; read-out: TGI) was greater than 100 µM. The GI50 (SF-268; read-out: pGI50 (converted)) was 74.1 µM, the CC50 (SF-268; [6]) was 100 µM and the TGI (SF-268; read-out: pTGI (converted)) was 100 µM. The GI50 (MKN-7; read-out: GI50) was 18 µM, the CC50 (MKN-7; [5]) was greater than 100 µM and the TGI (MKN-7; read-out: TGI) was 93 µM. For the same compound, the GI50 (MKN-7; read-out: pGI50 (converted)) was 18.2 µM, the CC50 (MKN-7; [6]) was 100 µM and the TGI (MKN-7; read-out: pTGI (converted)) was 93.3 µM. For the same compound, the GI50 ([3]; read-out: GI50) was 30 µM, the CC50 [3, 5] was greater than 100 µM and the TGI ([3]; read-out: TGI) was greater than 100 µM. For the same compound, the GI50 ([3]; read-out: pGI50 (converted)) was 30.2 µM, the TGI ([3]; read-out: pTGI (converted)) was 100 µM and the GI50 ([4]; read-out: GI50) was 25 µM. It also gave a CC50 [4, 5] greater than 100 µM, a TGI ([4]; read-out: TGI) greater than 100 µM and a GI50 ([4]; read-out: pGI50 (converted)) of 25.1 µM. The CC50 [4, 6] was 100 µM, the TGI ([4]; read-out: pTGI (converted)) was 100 µM and the GI50 (NCI-H23; read-out: GI50) was 23 µM. It also gave a CC50 (NCI-H23; [5]) greater than 100 µM, a TGI (NCI-H23; read-out: TGI) of 69 µM and a GI50 (NCI-H23; read-out: pGI50 (converted)) of 22.9 µM. For the same compound, the CC50 (NCI-H23; [6]) was 100 µM, the TGI (NCI-H23; read-out: pTGI (converted)) was 69.2 µM and the GI50 (OVCAR-8; read-out: GI50) was 37 µM. The CC50 (OVCAR-8; [5]) was greater than 100 µM, the TGI (OVCAR-8; read-out: TGI) was greater than 100 µM and the GI50 (OVCAR-8; read-out: pGI50 (converted)) was 37.2 µM. The TGI (OVCAR-8; read-out: pTGI (converted)) was 100 µM, the GI50 (PC-3; read-out: GI50) was 20 µM and the CC50 (PC-3; [5]) was greater than 100 µM. The TGI (PC-3; read-out: TGI) was greater than 100 µM, the GI50 (PC-3; read-out: pGI50 (converted)) was 20 µM and the TGI (PC-3; read-out: pTGI (converted)) was 100 µM. For the same compound, the GI50 (NCI-H226; read-out: GI50) was 32 µM, the CC50 (NCI-H226; [5]) was greater than 100 µM and the TGI (NCI-H226; read-out: TGI) was greater than 100 µM. The GI50 (NCI-H226; read-out: pGI50 (converted)) was 32.4 µM, the CC50 (NCI-H226; [6]) was 100 µM and the TGI (NCI-H226; read-out: pTGI (converted)) was 100 µM. For the same compound, the GI50 (DMS-114; read-out: GI50) was 10 µM, the CC50 (DMS-114; [5]) was greater than 100 µM and the TGI (DMS-114; read-out: TGI) was 57 µM. It also gave a GI50 (DMS-114; read-out: pGI50 (converted)) of 10 µM, a CC50 (DMS-114; [6]) of 100 µM and a TGI (DMS-114; read-out: pTGI (converted)) of 57.5 µM. The GI50 (DU-145; read-out: GI50) was 33 µM, the CC50 (DU-145; [5]) was greater than 100 µM and the TGI (DU-145; read-out: TGI) was greater than 100 µM. It also gave a GI50 (DU-145; read-out: pGI50 (converted)) of 32.4 µM, a CC50 (DU-145; [6]) of 100 µM and a TGI (DU-145; read-out: pTGI (converted)) of 100 µM.
